This note sets out measurements from ChEMBL document CHEMBL1122517, “2-Phenylindoles. Relationship between structure, estrogen receptor affinity, and mammary tumor inhibiting activity in the rat” (1984).

SMILES strings stand for the structures. Where “and” joins values, the source holds several entries; their conditions need not be identical. Identical values can stand only once.

Experiment [1] is filed under the species Rattus norvegicus. Put plainly: Change in body weight of DMBA-induced mammary carcinoma tumor bearing rats at 1.8 mg dose. In kind it is functional. Put shortly:
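DMBA-induced tumor-bearing Sprague-Dawley rats (20 mg DMBA by gavage at 50 days old), randomized when tumor area exceeded 140 mm². Dose per kg was given sc in olive oil, single dose daily Monday to Thursday, double dose Friday. Body weight was measured twice weekly. Read-out was % change in body weight.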

Experiment [2] concerns the target T1, Estrogen receptor (Mus musculus) (UniProt O08537+P19785). Put plainly: Anti-uterotrophic activity in mice as uterus dry weight (mg)/body weight (g) *100 at 5 ug dose. In kind it is functional, tissue-based. In short, it runs like this:
(§1)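 Immature female NMRI mice, 19 days old, groups of 10, given sc injections on 3 consecutive days. Each injection held 0.4 μg estrone plus the indole dose per animal, in olive oil (50 μL). Killed 24 h after the last injection. Uteri were fixed in Bouin solution, washed, and dried 24 h at 100 °C. Read-out was uterine dry weight (mg)/body weight (g) × 100, mean ± SD.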

The species named for experiment [3] is Rattus norvegicus. The experiment in a line: Percent progressive DMBA-induced mammary carcinoma tumors in rats at 1.8 mg dose. In kind it is functional. Put shortly: (§2)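 Female Sprague-Dawley rats, 50 days old, given a single 20 mg DMBA dose in 1 mL olive oil by gavage. Rats were palpated twice weekly from day 30, and those without tumors by day 70 were discarded. Rats were randomized once tumor area exceeded 140 mm². Drug dose was per kg in olive oil (1 mL/kg) sc, single dose Mon–Thu and double dose Fri. Tumor area (caliper, two perpendicular axes) and body weight were measured twice weekly.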

The species named for experiment [4] is Rattus norvegicus. Put plainly: Change in DMBA-induced mammary carcinoma tumor area in rats at 1.8 mg dose; -75-656. In kind it is functional. In short, it runs like this:
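Female Sprague-Dawley rats got one 20 mg DMBA dose by gavage at 50 days old and were palpated twice weekly from day 30. Rats were randomized once tumor area exceeded 140 mm². Dose (per kg) was given sc in olive oil, once daily Monday to Thursday and doubled on Friday. Tumor area was taken from caliper measurements of two perpendicular axes, twice weekly. Change per animal is given as median % and range.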

Experiment [5] deals with T1, Estrogen receptor (Mus musculus). The experiment in a line: Anti-uterotrophic activity in mice as uterus dry weight (mg)/body weight (g) *100 at 1 ug dose. In kind it is functional, tissue-based. In short, it runs like this:
as §1

Experiment [6] shares this target. Put plainly: Percentage inhibition of uterotrophic activity at 25 ug dose. In kind it is functional. In short, it runs like this:
(§3)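 Antiuterotrophic test in immature 19-day-old female NMRI mice (n=10), dosed sc on 3 consecutive days with 0.4 µg estrone per animal per day plus compound in olive oil. Uterine dry weight/body weight ×100 was read 24 h after the last dose. Inhibition % = 100 − [(E_S,T − E_V)/(E_S − E_V)]×100.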

The species named for experiment [7] is Rattus norvegicus. The experiment in a line: Partial remission (%) of DMBA-induced mammary carcinoma tumors in rats at 1.8 mg dose. In kind it is functional. Put shortly: (§4)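 DMBA-induced tumors in Sprague-Dawley rats, entered when tumor area exceeded 140 mm². Dose per kg was given sc in olive oil, daily Monday to Thursday with a double dose Friday. Tumors were measured by calipers twice weekly. Tumor number was counted at the start of the test. Complete remission meant the tumor was no longer palpable. Partial remission meant reduction to ≤50% of initial size. New tumor appearance was recorded.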

Experiment [8] deals with T1, Estrogen receptor (Mus musculus). Put plainly: Uterotrophic activity in mice as uterus dry weight (mg)/body weight (g) *100 at 25 ug dose. In kind it is functional, tissue-based. Put shortly: (§5)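 Immature 19-day-old female NMRI mice, groups of 10. Compound dose per animal in olive oil (50 µL) sc on 3 consecutive days. Mice were killed 24 h after the last injection. Uteri were Bouin-fixed 20 h, cleaned, washed with alcoholic LiCl, and dried at 100 °C for 24 h. Effect = uterine dry weight (mg)/body weight (g) ×100; mean ± SD.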

For experiment [9] the target is unchanged. Put plainly: Anti-uterotrophic activity in mice as uterus dry weight (mg)/body weight (g) *100 at 125 ug dose. In kind it is functional, tissue-based. In short, it runs like this: as §1
Experiment [10] is filed under the species Rattus norvegicus. Put plainly: Number of DMBA-induced mammary carcinoma tumors in rats at 1.8 mg dose. In kind it is functional. Put shortly: as §4
In experiment [11] the target is T1, Estrogen receptor (Mus musculus). Put plainly: Uterotrophic activity in mice as uterus dry weight (mg)/body weight (g) *100 at 125 ug dose. In kind it is functional, tissue-based. In short, it runs like this:
as §5

For experiment [12] the target is unchanged. Put plainly: Percentage inhibition of uterotrophic activity at 125 ug dose. In kind it is functional. Put shortly:
as §3

The target is the same in experiment [13]. The experiment in a line: Uterotrophic activity in mice as uterus dry weight (mg)/body weight (g) *100 at 1 ug dose. In kind it is functional, tissue-based. In short, it runs like this: as §5
For experiment [14], the species on record is Rattus norvegicus. Put plainly: Formation of new DMBA-induced mammary carcinoma tumors in rats at 1.8 mg dose. In kind it is functional. In short, it runs like this: as §4
Experiment [15] deals with T1, Estrogen receptor (Mus musculus). Put plainly: Anti-uterotrophic activity in mice as uterus dry weight (mg)/body weight (g) *100 at 25 ug dose. In kind it is functional, tissue-based. Put shortly:
as §1

For experiment [16] the target is unchanged. Put plainly: Uterotrophic activity in mice as uterus dry weight (mg)/body weight (g) *100 at 5 ug dose. In kind it is functional, tissue-based. In short, it runs like this:
as §5

The species entered for experiment [17] is Rattus norvegicus. The experiment in a line: Percent unchanged DMBA-induced mammary carcinoma tumors in rats at 1.8 mg dose. In kind it is functional. In short, it runs like this:
as §2

T1 sequence (O08537 whole entry, looked up): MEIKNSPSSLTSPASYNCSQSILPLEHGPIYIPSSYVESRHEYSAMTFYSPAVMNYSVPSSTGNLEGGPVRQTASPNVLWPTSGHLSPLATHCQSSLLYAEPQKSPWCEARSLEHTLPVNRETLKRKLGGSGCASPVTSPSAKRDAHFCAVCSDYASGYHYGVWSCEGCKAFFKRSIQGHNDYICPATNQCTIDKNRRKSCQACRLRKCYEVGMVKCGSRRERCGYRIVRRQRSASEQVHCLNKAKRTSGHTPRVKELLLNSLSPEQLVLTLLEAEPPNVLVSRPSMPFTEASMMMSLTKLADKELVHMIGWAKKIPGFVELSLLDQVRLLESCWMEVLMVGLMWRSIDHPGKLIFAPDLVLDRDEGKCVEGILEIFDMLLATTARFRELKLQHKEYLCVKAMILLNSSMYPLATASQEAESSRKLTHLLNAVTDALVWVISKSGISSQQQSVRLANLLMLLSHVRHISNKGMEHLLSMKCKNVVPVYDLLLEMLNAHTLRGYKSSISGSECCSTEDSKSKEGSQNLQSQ
T1 sequence (P19785 whole entry, looked up): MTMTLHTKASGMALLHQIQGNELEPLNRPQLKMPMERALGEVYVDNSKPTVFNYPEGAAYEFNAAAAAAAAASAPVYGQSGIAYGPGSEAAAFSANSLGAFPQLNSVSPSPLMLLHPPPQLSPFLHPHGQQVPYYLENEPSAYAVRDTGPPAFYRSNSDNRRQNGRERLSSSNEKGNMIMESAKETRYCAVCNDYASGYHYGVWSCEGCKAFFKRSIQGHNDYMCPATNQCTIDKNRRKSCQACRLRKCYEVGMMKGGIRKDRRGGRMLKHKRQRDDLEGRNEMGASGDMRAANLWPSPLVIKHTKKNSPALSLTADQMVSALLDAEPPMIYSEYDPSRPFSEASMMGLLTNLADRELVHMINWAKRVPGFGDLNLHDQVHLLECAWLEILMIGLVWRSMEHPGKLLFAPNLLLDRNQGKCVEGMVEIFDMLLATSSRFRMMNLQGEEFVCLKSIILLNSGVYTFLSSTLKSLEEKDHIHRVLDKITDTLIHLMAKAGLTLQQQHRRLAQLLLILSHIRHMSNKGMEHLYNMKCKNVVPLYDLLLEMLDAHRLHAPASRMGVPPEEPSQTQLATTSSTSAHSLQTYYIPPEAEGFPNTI

For orientation: inhibition means the change of the read-out against control, counted positive when it falls. High values mean a strong effect, low ones a weak effect. For the molecule `CCn1c(-c2ccc(OC(C)=O)cc2)c(C)c2cc(OC(C)=O)ccc21` [ZINDOXIFENE], in experiment [1], the “Change of body weight” value was found to be 1%. Besides, the Anti-uterotrophic effect in experiment [2] was 46.3 and 50.4; in experiment [5], 38.5 and 51.1; in experiment [9] it was 37.8 and 33; in experiment [15], 53.5 and 33.5. The Progressed tumors in [3] was 55%. The “Change of tumor area” value in experiment [4] is recorded as -75%. Further, the inhibition was 45% in experiment [6]; 25% and 46% in experiment [12]. Besides, the Partial remission in experiment [7] turned out to be 12%. Further, the Uterotrophic effect in [8] was 17.9 and 21; in [11], 19.5 and 30.5; in experiment [13], 16.4; in experiment [16], 14.1 and 19.6. Besides, the No. of tumors in experiment [10] turned out to be 33. For the same molecule, the New tumors in [14] was found to be 25. This molecule also yielded a Static tumors in [17] of 14%.
